Results published in ChEMBL document CHEMBL3872217, “Structure-guided discovery of thiazolidine-2,4-dione derivatives as a novel class of Leishmania major pteridine reductase 1 inhibitors” (Eur J Med Chem, 2016).
Activity calls are given as the source filed them. The rule behind the calls is not given here.

Experiments:
Pteridine reductase 1 = biological target: T1, Pteridine reductase 1 (Leishmania major, UniProt Q01782); experiment: Inhibition of Leishmania major recombinant N-terminal hexa-His tagged PTR1 catalytic activity expressed in Escherichia coli BL21(DE3) using biopterin as substrate measured for 60 sec in presence of NADPH by UV-visible spectrophotometric method relative to control
T1 sequence (Q01782 whole entry): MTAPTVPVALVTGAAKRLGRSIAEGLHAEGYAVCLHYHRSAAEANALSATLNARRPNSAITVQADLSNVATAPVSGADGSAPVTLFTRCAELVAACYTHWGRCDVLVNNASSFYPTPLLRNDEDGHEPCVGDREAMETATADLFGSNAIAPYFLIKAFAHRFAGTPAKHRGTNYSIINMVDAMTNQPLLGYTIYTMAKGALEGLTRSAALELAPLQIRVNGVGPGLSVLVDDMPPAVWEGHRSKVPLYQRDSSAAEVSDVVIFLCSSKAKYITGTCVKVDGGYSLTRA
Summary of the method: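 Spectrophotometric assay at 30 °C with purified recombinant LmPTR1 at 0.2 μM in 20 mM sodium citrate pH 4.7, with NADPH and biopterin cofactor/substrate. Compound added in 5% DMSO (v/v). NADPH consumption followed as the drop in absorbance at 340 nm over 60 s; triplicate. IC50 by non-linear regression over at least six inhibitor concentrations.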

[1] = biological target: T2, Pteridine reductase 1 (Leishmania major) (UniProt Q01782); experiment: Binding affinity to Leishmania major recombinant N-terminal hexa-His tagged PTR1 expressed in Escherichia coli BL21(DE3) assessed as change in melting temperature at 50 uM at pH 4.7 by SYPRO orange dye based thermal shift assay
T2 sequence (whole entry): T1 sequence (Q01782 whole entry)
Summary of the method: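 Recombinant LmPTR1 from E. coli BL21(DE3) with pET-LmPTR1, Ni-NTA purified. Protein 5 μM in 50 mM sodium acetate pH 4.7 with SYPRO Orange (excitation 492, emission 610 nm); compound 50 μM from 1 mM DMSO stock; reference wells with DMSO only. Melt 25–85 °C at 1 °C per min; Tm from Boltzmann sigmoidal fit; triplicate; ΔTm compared by Kruskal-Wallis.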

[2] = biological target: T2, Pteridine reductase 1 (Leishmania major); experiment: Inhibition of Leishmania major recombinant N-terminal hexa-His tagged PTR1 catalytic activity expressed in Escherichia coli BL21(DE3) at 50 uM using biopterin as substrate measured for 60 sec in presence of NADPH by UV-visible spectrophotometric method relative to control
[3] = biological target: T2, Pteridine reductase 1 (Leishmania major); experiment: Noncompetitive inhibition of Leishmania major recombinant N-terminal hexa-His tagged PTR1 catalytic activity expressed in Escherichia coli BL21(DE3) at 25 to 45 uM at pH 4.7 in presence of saturating concentration of biopterin and varying levels of NADPH by double-reciprocal plot analysis
Summary of the method: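 Inhibition mode measured under the 340 nm kinetic conditions (0.2 μM LmPTR1, 20 mM sodium citrate pH 4.7, 30 °C, 60 s). Biopterin held at saturating 40 μM; NADPH varied over 5.0, 7.5, 10.0, 20.0 and 40.0 μM at two fixed inhibitor concentrations. Analysed by double-reciprocal plots; means of at least three experiments.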

[4] = biological target: T2, Pteridine reductase 1 (Leishmania major); experiment: Effect on thermal stability of Leishmania major recombinant N-terminal hexa-His tagged PTR1 expressed in Escherichia coli BL21(DE3) by SYPRO orange dye based thermal shift assay
Summary of the method: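 Dose-response thermal stability run on Ni-NTA purified LmPTR1 (expressed from pET-LmPTR1 in E. coli BL21(DE3)) at 5 μM in 50 mM sodium acetate pH 4.7 with SYPRO Orange. Excitation 492 nm and emission 610 nm; ramp 25–85 °C, 1 °C per min. Tm taken from a Boltzmann sigmoidal fit against DMSO reference wells; done in triplicate.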

[5] = biological target: T2, Pteridine reductase 1 (Leishmania major); experiment: Noncompetitive inhibition of Leishmania major recombinant N-terminal hexa-His tagged PTR1 catalytic activity expressed in Escherichia coli BL21(DE3) assessed as decrease in thermal shift stabilization at 50 uM at pH 4.7 in presence of varying levels of NADPH and constant biopterin substrate concentration by SYPRO orange dye based assay
Summary of the method: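 Inhibition type probed by repeating the TSA screen (5 μM LmPTR1, 50 mM sodium acetate pH 4.7, SYPRO Orange, compound 50 μM) while varying NADPH at 0.0, 3.0, 6.25, 12.5 and 50 μM. Triplicate; ΔTm values compared by Kruskal-Wallis non-parametric ANOVA.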

| SMILES | IC50 (Pteridine reductase 1) [µM] | ΔTm [1] [°C] | inhibition [2] | inhibition [3] | Activity [4] [µM] | inhibition [5] |
| --- | --- | --- | --- | --- | --- | --- |
| COc1ccc(Br)c(/C=C2\SC(=O)NC2=O)c1 |  | > 1 |  |  |  |  |
| O=C1NC(=O)/C(=C/c2c(F)cccc2Br)S1 | 589 | 1.7 | 36% |  |  |  |
| O=C1NC(=O)/C(=C/c2c(Cl)cccc2Cl)S1 |  | < 1 |  |  |  |  |
| O=C1NC(=O)/C(=C/c2ccc(Cl)c(Cl)c2)S1 |  | 3.01 |  |  |  |  |
| O=C1NC(=O)/C(=C/c2cc(Cl)ccc2O)S1 | 75.9 | > 1 | Active |  | > 200 |  |

Second part, the molecule after the results:

| IC50 (Pteridine reductase 1) [µM] | ΔTm [1] [°C] | inhibition [2] | inhibition [3] | Activity [4] [µM] | inhibition [5] | SMILES |
| --- | --- | --- | --- | --- | --- | --- |
| 44.7 | 11 | Active | Active | > 200 | Active | O=C1NC(=O)/C(=C/c2cc(Cl)cc(Br)c2O)S1 |
|  | > 1 |  |  |  |  | O=C1NC(=O)/C(=C/c2ccc(Cl)cc2Cl)S1 |
